Source: ChEMBL document CHEMBL2146390, “Identification of Hydroxybenzoic Acids as Selective Lactate Receptor (GPR81) Agonists with Antilipolytic Effects” (ACS Med Chem Lett, 2012)
Activity calls are given as the source filed them. The rule behind the calls is not given here.

Experiments:
[1] = biological target: Hydroxycarboxylic acid receptor 1 (Homo sapiens, UniProt Q9BXC0); assay: Agonist activity at human recombinant GPR81 transfected in african green monkey COS-7 cells after 20 mins by [35S]GTPgammaS binding assay; format: functional, cell-based
Procedure, shortened: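 hGPR81 agonism measured by GTPγS binding, run as in an earlier cited report; EC50 values are the mean of at least two determinations with standard deviation.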

[2] = test system: Mus musculus; assay: Antilipolytic activity in DIO C57B16/J mouse assessed as reduction in nonesterified free fatty acid cholesterol level at 30 mg/kg, po after 30 mins by enzymatic assay; format: functional, organism-based; parameters: dose 30 mg/kg
Procedure, shortened: (§1)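 Acute oral dosing at 30, 100 or 300 mg/kg in C57Bl6/J mice fed high-fat chow for 10 weeks (DIO) and fasted overnight. Nonesterified free fatty acid cholesterol (NEFAc) served as the lipolysis marker. Niacin 30 was a reference arm, and groups were compared with vehicle (P < 0.05, P < 0.01).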

[3] = test system: Mus musculus; assay: Antilipolytic activity in DIO C57B16/J mouse assessed as reduction in nonesterified free fatty acid cholesterol level at 300 mg/kg, po after 30 mins by enzymatic assay; format: functional, organism-based; parameters: dose 300 mg/kg; procedure, shortened: as §1
[4] = biological target: G-protein coupled receptor 81 (Canis lupus familiaris, UniProt B9UM26); assay: Agonist activity at dog GPR81; format: functional
[5] = AUC (0 to infinity) in C57B16/J mouse at 30 mg/kg, po; format: ADME, organism-based; parameters: dose 30 mg/kg, route oral, time infinity; conditions: plasma
Procedure, shortened: (§2)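 Mice received single oral doses of 30 or 100 mg/kg. Exposure was followed over time to derive tmax, AUCinf, Cmax (ng/mL, converted to μM) and t1/2.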

[6] = test system: Mus musculus; assay: Antilipolytic activity in DIO C57B16/J mouse assessed as reduction in nonesterified free fatty acid cholesterol level at 100 mg/kg, po after 30 mins by enzymatic assay; format: functional, organism-based; parameters: dose 100 mg/kg; procedure, shortened: as §1
[7] = Half life in C57B16/J mouse at 30 mg/kg, po; format: ADME, organism-based; parameters: dose 30 mg/kg, route oral; conditions: in vivo; procedure, shortened: as §2
[8] = Tmax in C57B16/J mouse at 100 mg/kg, po; format: ADME, organism-based; parameters: dose 100 mg/kg, route oral; conditions: in vivo; procedure, shortened: as §2
[9] = Half life in C57B16/J mouse at 100 mg/kg, po; format: ADME, organism-based; parameters: dose 100 mg/kg, route oral; conditions: in vivo; procedure, shortened: as §2
[10] = biological target: T1, Hydroxycarboxylic acid receptor 1 (Mus musculus, UniProt Q8C131); assay: Agonist activity at mouse GPR81; format: functional
T1 sequence (Q8C131 whole entry): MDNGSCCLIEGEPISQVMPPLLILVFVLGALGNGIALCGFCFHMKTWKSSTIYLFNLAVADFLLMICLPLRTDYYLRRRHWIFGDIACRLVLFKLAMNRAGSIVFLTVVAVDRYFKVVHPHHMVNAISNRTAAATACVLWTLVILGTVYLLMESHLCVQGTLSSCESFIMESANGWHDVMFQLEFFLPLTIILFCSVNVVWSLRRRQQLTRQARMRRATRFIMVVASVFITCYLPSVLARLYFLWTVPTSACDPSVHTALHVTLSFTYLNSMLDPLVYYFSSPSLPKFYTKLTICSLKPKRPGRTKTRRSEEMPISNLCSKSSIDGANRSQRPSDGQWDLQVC

[11] = biological target: T2, Protein Gpr81 (Rattus norvegicus, UniProt G3V906); assay: Agonist activity at rat GPR81; format: functional
T2 sequence (G3V906 whole entry): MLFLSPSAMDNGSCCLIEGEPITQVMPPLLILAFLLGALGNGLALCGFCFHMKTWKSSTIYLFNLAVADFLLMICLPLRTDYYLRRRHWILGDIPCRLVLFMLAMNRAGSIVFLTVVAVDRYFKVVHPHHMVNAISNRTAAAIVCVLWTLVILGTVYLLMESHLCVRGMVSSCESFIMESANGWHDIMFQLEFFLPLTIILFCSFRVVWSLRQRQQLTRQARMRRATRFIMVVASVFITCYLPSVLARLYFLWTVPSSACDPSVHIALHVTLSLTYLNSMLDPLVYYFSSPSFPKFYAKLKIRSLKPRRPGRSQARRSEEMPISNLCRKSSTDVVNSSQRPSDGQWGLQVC

[12] = AUC (0 to infinity) in C57B16/J mouse at 100 mg/kg, po; format: ADME, organism-based; parameters: time infinity, dose 100 mg/kg, route oral; conditions: plasma; procedure, shortened: as §2
[13] = Cmax in C57B16/J mouse at 100 mg/kg, po; format: ADME, organism-based; parameters: dose 100 mg/kg, route oral; conditions: in vivo; procedure, shortened: as §2
[14] = Cmax in C57B16/J mouse at 30 mg/kg, po; format: ADME, organism-based; parameters: dose 30 mg/kg, route oral; conditions: in vivo; procedure, shortened: as §2
[15] = Tmax in C57B16/J mouse at 30 mg/kg, po; format: ADME, organism-based; parameters: dose 30 mg/kg, route oral; conditions: in vivo; procedure, shortened: as §2
[16] = Agonist activity at hamster GPR81; format: functional, Cricetinae
[17] = biological target: G-protein coupled receptor 81 (Macaca mulatta, UniProt B9UM29); assay: Agonist activity at monkey GPR81; format: functional
G-protein coupled receptor 81 (Macaca mulatta, UniProt B9UM29), sequence (B9UM29 whole entry): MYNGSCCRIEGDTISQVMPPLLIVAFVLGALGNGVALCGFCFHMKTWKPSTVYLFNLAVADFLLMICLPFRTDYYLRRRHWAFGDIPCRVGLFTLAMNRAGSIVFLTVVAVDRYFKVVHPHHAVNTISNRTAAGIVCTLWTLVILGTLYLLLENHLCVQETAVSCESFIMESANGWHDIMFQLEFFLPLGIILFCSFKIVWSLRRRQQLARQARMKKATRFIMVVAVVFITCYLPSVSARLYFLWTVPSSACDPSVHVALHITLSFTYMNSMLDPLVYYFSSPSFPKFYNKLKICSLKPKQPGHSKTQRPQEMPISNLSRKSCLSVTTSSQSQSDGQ

Hydroxycarboxylic acid receptor 1 (Homo sapiens, UniProt Q9BXC0), sequence (Q9BXC0 whole entry): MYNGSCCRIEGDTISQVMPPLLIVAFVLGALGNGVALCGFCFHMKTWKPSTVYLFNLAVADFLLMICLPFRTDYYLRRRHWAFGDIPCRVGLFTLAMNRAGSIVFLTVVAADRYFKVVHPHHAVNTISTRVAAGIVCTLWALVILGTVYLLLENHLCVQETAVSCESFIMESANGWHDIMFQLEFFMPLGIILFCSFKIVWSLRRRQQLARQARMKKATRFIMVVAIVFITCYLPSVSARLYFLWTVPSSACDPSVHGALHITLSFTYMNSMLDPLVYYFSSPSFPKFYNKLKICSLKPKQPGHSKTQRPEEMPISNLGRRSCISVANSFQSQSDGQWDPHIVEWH
G-protein coupled receptor 81 (Canis lupus familiaris, UniProt B9UM26), sequence (B9UM26 whole entry): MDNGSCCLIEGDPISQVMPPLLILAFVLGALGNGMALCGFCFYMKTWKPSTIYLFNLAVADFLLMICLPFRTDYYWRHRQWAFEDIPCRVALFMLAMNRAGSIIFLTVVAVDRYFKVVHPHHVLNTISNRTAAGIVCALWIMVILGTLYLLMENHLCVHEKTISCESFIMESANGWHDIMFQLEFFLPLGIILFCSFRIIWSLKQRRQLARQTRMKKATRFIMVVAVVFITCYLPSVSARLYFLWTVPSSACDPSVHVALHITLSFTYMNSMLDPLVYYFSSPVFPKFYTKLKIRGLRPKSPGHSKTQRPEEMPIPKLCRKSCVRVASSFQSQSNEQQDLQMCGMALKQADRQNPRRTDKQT

Row | SMILES | EC50 [1] | further results
1 | OB(O)c1cccc(O)c1 | > 1000 µM | –
2 | O=C(O)c1cncc(O)c1 | > 1000 µM | –
3 | O=C(O)c1cc(O)c[n+]([O-])c1 | > 1000 µM | –
4 | O=C(O)c1cccc(O)c1 [3-HYDROXYBENZOIC ACID] | 184 µM | –
5 | CC(C)(C)c1cc(O)cc(C(=O)O)c1 | > 1000 µM | –
6 | O=C(O)c1cccnc1 | – | Activity [2]: Active
7 | O=P(O)(O)c1cc(O)cc(O)c1 | > 1000 µM | –
8 | Cc1cc(O)cc(C(=O)O)c1 | 42 µM | –
9 | O=C(O)c1cc(O)cc(Cl)c1 | 16 µM | Activity [3]: Active; EC50 [4]: 67 µM; AUC(0-inf) [5]: 9360 ng·h/mL; Activity [6]: Active; half-life [7]: 88.2 min; Tmax [8]: 30 min; half-life [9]: 66 min; EC50 [10]: 22 µM; Activity [2]: Active; EC50 [11]: 7 µM; AUC(0-inf) [12]: 51300 ng·h/mL; Cmax [13]: 342 µM; Cmax [14]: 67.2 µM; Tmax [15]: 30 min; EC50 [16]: 27 µM; EC50 [17]: 17 µM
10 | O=C(O)c1cc(O)cc(C(F)(F)F)c1 | > 1000 µM | –
11 | Oc1cc(O)cc(-c2nnn[nH]2)c1 | > 1000 µM | –
12 | O=C(O)c1cc(O)cc(O)c1 [3,5-DIHYDROXYBENZOIC ACID] | 377 µM | –
13 | O=C(O)c1cc(O)cc(Br)c1 | 129 µM | –
14 | CP(=O)(O)c1cc(O)cc(O)c1 | > 1000 µM | –
15 | COc1cc(O)cc(C(=O)O)c1 | > 1000 µM | –
16 | O=C(O)c1cc(O)cc(-c2ccccc2)c1 | > 1000 µM | –
17 | O=C(O)c1cc(O)cc(F)c1 | 38 µM | –
18 | N#Cc1cc(O)cc(C(=O)O)c1 | > 1000 µM | –
